# Rows were chosen to be rich in hits. Some 2.3% of all compounds tested hit in one or more screens of this group.
# PP1 counter: blocks human PP1-alpha phosphatase, a PP5 counter-screen; P62136; purified PP1alpha, OMFP fluorescence; inhibition, % at 6.7 µM; 320,000 tested, 0.9% active;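 active means inhibition above the mean inhibition of all tested compounds plus 3 SD, computed separately for each screening campaign, cut at about 15% in these data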
# PP5 inh: PP5 (human) phosphatase inhibition. P53041. purified PP5c, OMFP substrate fluorescence. inhibition, % at 6.7 µM. 320,000 tested, 0.18% active. AID 1987;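 active means inhibition above the campaign's mean inhibition across all tested compounds plus 3 SD, cut at about 9.5% in these data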;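 further: 0% = DMSO only and 100% = 100 µM cantharidin control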
# Target sequence (P53041 whole entry, looked up): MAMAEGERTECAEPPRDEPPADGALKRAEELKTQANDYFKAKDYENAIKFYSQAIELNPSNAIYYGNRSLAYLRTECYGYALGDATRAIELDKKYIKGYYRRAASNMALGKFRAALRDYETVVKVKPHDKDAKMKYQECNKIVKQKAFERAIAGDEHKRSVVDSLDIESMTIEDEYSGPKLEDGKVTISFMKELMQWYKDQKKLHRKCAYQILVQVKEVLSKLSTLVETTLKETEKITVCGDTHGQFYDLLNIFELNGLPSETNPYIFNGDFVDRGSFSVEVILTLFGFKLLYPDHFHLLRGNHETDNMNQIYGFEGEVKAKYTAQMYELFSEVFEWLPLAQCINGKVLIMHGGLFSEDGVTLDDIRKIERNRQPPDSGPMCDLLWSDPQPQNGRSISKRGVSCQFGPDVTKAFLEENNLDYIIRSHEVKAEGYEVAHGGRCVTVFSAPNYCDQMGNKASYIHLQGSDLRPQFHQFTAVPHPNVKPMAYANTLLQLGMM
# UBC13 inh: blocks human UBC13 polyubiquitin chain formation; P61088; TR-FRET; inhibition, % at 20 µM; 330,000 tested, 0.47% active; AID 485273; in the data active means inhibition above about 45%, passing the limit was not always enough
# UCH37 DUB inh: human UCH37 deubiquitinating enzyme inhibition; Q9Y5K5; AID 588478; 330,000 tested, 0.33% active; inhibition, % (no concentration beside the values); purified proteasome/UCH37, Ub-AMC cleavage fluorescence;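 active means mean inhibition over replicate wells above about 20%, limit read from the data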;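 further: 0% = compound-free wells with enzyme and 100% = wells lacking proteasome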
#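 Assay system: Proteasome-bound UCH37. Buffer or medium: pH 7.4 Tris-HCl (50 mM) with ovalbumin, ATP-MgCl2, DTT. Incubation: 30 min preincubation with enzyme, 25 min cleavage at room temperature. Measured by: fluorescence, ex 355 nm, em 460 nm. Read-out basis: percent inhibition. Control set: wells without proteasome as full block, compound-free enzyme plus substrate as uninhibited.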
# CTSL1 counter: blocks F. hepatica cathepsin L1 in PFM18AAP counter-screen. recombinant F. hepatica cathepsin L1, Z-Leu-Arg-MCA fluorescence. inhibition, % at 5.96 µM. 300,000 tested, 0.49% active;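 active means inhibition above the mean of all tested compounds plus 3 SD, set per screening campaign, cut at about 17% in these data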;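 further: 0% = plate median of test compound wells and 100% = 1 µM Z-Phe-Ala-diazomethylketone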
# PREPL inh: inhibitors of human prolyl oligopeptidase-like enzyme PREPL; Q4J6C6; inhibition, % at 5.96 µM; AID 2751; recombinant PREPL, fluorescence polarization activity-based probe; 320,000 tested, 0.68% active;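 further: 0% = enzyme with DMSO and 100% = wells lacking enzyme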
# PREPL inh cf: confirmation of human PREPL enzyme inhibitors; shares compounds with PREPL inh; recombinant PREPL, fluorescence polarization activity probe; inhibition, % at 5.96 µM; 2,000 tested, 67% active;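 further: 0% = protein with DMSO and 100% = wells lacking protein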
# Starred values were filed as active, the others as inactive; x = no result given. Unless noted, no stated cut-off is given here; in the data, active means inhibition above about 43%; inactive means the rest.
SMILES,PP1 counter,PP5 inh,UBC13 inh,UCH37 DUB inh,CTSL1 counter,PREPL inh,PREPL inh cf
COC(=O)[C@@]12CCCCN1[C@H](c1ccc(-c3ccc(F)cc3)cc1)[C@@H]1C(=O)N(C)C(=O)[C@@H]12,3,1,-4,0,2,54*,44*
COc1ccccc1NC(=O)Cn1c(=O)sc2ccccc21,3,-1,14,-5,1,7,x
Cc1cccc(OCC(=O)Nc2ccc(N3CCN(S(C)(=O)=O)CC3)cc2)c1C,-2,4,-6,3,0,15,x
O=C(C1=C[C@@H](c2ccc(C(F)(F)F)cc2)C[C@@H](OCc2ccc(CO)cc2)O1)N1CCOCC1,-4,2,10,1,-1,55*,48*
Fc1cccc(CCN2CCNC[C@@H]2CC2CCCCC2)c1,-3,2,24,3,x,44*,42
C=CCNC(=S)NN=Cc1ccc(-c2cccc([N+](=O)[O-])c2)o1,x,x,x,5,x,x,x
CC(=NO)c1cc(C(C)(C)C)c(O)c(C(C)(C)C)c1,x,x,x,2,x,x,x
COc1ccc(CNC(=O)c2c(N)n(CCCN3CCOCC3)c3nc4ccccc4nc23)cc1,-1,7,31,-266,0,69*,50*
CCCCNC(=O)CON=C(C)c1cc2ccccc2o1,x,x,x,0,x,x,x
CCOc1ccc2nc(N=Cc3c(C)[nH]n(-c4ccccc4)c3=O)sc2c1,x,x,x,9,x,x,x
O=C1OC[C@H]2CCCN2C(=O)[C@@H](CC(=O)N(CCO)Cc2ccccc2)C/C=C\C[C@H]1Cc1ccc(F)cc1,x,x,20,2,x,54*,45*
COc1ccc(C=NNC(=O)c2cc(Br)ccc2O)cc1Cn1cc(Cl)cn1,x,x,x,-57,x,x,x
OC(CNCC1CCCO1)Cn1c2ccccc2c2ccccc21 (stereo not drawn),4,1,14,2,0,4,x
COc1ccc(C(=O)OCCc2sc[n+](CC(=O)c3ccccc3)c2C)cc1,6,1,3,1,2,26,x
COc1ccc(-n2c(CN3CCN(Cc4ccccc4)CC3)nc3ccc([N+](=O)[O-])cc3c2=O)c(OC)c1,1,1,7,3,-1,51*,38
O=C(O)CCC(=O)N1CCN(c2ccccn2)CC1,2,3,2,x,-7,44*,3
CCc1ccc(CNc2ccc(N3CCN(C(C)=O)CC3)cc2)cc1,3,4,-8,1,-2,66*,57*
C[C@H]1CN([C@@H](C)CO)C(=O)Cc2cc(NS(C)(=O)=O)ccc2O[C@@H]1CN(C)Cc1ccc(Cl)c(Cl)c1,x,x,9,1,x,47*,33
C[C@H](CO)N1C[C@H](C)[C@@H](CN(C)C(=O)Nc2ccc(C(F)(F)F)cc2)Oc2ccc(NS(=O)(=O)c3ccc(F)cc3)cc2C1=O,x,x,2,2,x,46*,41
O=C(C1=C[C@@H](c2ccccc2)C[C@@H](OCc2ccc(CO)cc2)O1)N1CCN(Cc2ccc3c(c2)OCO3)CC1,3,3,15,-1,1,51*,56*
COc1ccc(C)cc1Nc1n[n+](-c2ccccc2)c(-c2cc(OC)c(OC)cc2Br)s1,14,3,38,6,-3,5,x
C#CCOCCOCCOCCNc1nc(N2CCN(C(=O)Cn3cc(CCCCN)nn3)CC2)nc(N2CCN(C(=O)[C@H]([C@@H](C)CC)n3cc(CCCCN)nn3)CC2)n1,2,4,39,1,1,6,x
CCN(CC)Cc1c(C(=O)NN=Cc2ccc(OCc3ccccc3C)cc2)nnn1-c1nonc1N,x,x,x,1,x,x,x
CC(C)Nc1ccc(Nc2ccnc3cc4ccccc4cc23)cc1,9,1,-93,10,-11,60*,62*
O=C(NC1CC1)C1=C[C@@H](c2ccc(C(F)(F)F)cc2)C[C@@H](OCc2ccc(CO)cc2)O1,3,4,6,0,0,47*,42
CON=CCC(=O)Nc1ccc(Oc2ccccc2)cc1,x,x,x,6,x,x,x
O=C(Oc1ccc(C=Nn2cnnc2)cc1)c1cccc([N+](=O)[O-])c1,x,x,x,1,x,x,x
COc1ccc(NC(=O)N2CCN(c3ccc([N+](=O)[O-])cc3)CC2)cc1OC,-3,0,-27,9,9,46*,56*
O=c1oc2c3c4c(cc2c(C(F)(F)F)c1CCN1CCOCC1)CCCN4CCC3,-1,0,-142,-2,1,55*,61*

# Source: PubChem BioAssay
